Screening data: PubChem BioAssay, Johns Hopkins Ion Channel Center
This is a sample that favours compounds with a hit; in the whole collection about 2.3% have one here.
TRPC4 act – activators of mouse TRPC4 channel, primary screen, Fluo4 calcium, HEK293 TRPC4beta/mu-opioid cells; Fluo4 calcium fluorescence; active compounds read high; B-score at 10 µM; hit rate 0.49% among 310,000; AID 2237, 2010;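 active means B-score above 5 SD of library B-scores, and initial fluorescence ratio not above library mean plus 5 SD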;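 further: positive B-score marks a calcium rise read as TRPC4 activation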
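Assay system: HEK293 cells stably co-expressing mouse TRPC4beta and mu-opioid receptor / Timing: Fluo4 dye loading 45 min at room temperature, 110 s recording / Signal: Fluo4 calcium-sensitive dye fluorescence, kinetic, 1 Hz baseline / Read-out: integrated baseline-normalised fluorescence ratio, converted to per-well B score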
TRPC6 act – mouse TRPC6 channel activators, primary screen, cell-based, HEK293, membrane potential dye | Short transient receptor potential channel 6 (Mus musculus), Q61143 | HEK293-TRPC6 membrane potential dye fluorescence; active compounds read high | B-score at 10 µM | hit rate 0.13% among 310,000 | AID 2550, 2010;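 active means B-score of the integrated fluorescence ratio above library mean plus 3 SD, and starting fluorescence ratio within library mean plus 5 SD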;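 further: higher score means more depolarization so channel activation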
TRPC4 potent – positive allosteric modulators of TRPC4, primary screen, cell-based, mouse TRPC4beta, HEK293 mu-opioid, Fluo-4 calcium. Short transient receptor potential channel 4 (Mus musculus), Q9QUQ5. DAMGO EC20, Fluo-4 Ca2+ flux; active compounds read high. B-score at 10 µM. hit rate 0.42% among 310,000;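 active means B-score of calcium response area above 5 SD of library B-scores, with initial fluorescence ratio within 5 SD of library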;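 further: B-score of integrated fluorescence ratio over time as area under calcium response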
TRPC6 inhibitor – mouse TRPC6 channel inhibitors, primary screen, cell-based, HEK293, membrane potential dye; Short transient receptor potential channel 6 (Mus musculus), Q61143; ACh-evoked depolarization; active compounds read low; B-score at 10 µM; hit rate 1.1% among 310,000; AID 2553, 2010;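 active means B-score under library mean minus 3 SD, initial fluorescence not abnormally high, positive integrated signal ratio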;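 further: B-score derived from integrated fluorescence ratio over the kinetic read; more negative B-score means stronger inhibition of depolarization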
TRPC4 inh – inhibitors of mouse TRPC4 channel, primary screen, Fluo4 calcium, HEK293 TRPC4beta/mu-opioid cells; Short transient receptor potential channel 4 (Mus musculus), Q9QUQ5; DAMGO-evoked Fluo4 calcium flux; active compounds read low; B-score at 10 µM; hit rate 0.39% among 300,000;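 active means B-score over 3 SD under the library average, no early fluorescence shift, positive overall ratio signal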
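Assay system – HEK293 line stably carrying TRPC4beta and mu-opioid receptor · Doses – single dose · Detection – Fluo4 calcium-dye fluorescence, kinetic read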
An asterisk follows results filed as active.

CC(=O)c1ccc(N2CCN(C(=O)CCS(=O)(=O)c3ccc4c(c3)NC(=O)CS4)CC2)cc1 was read as TRPC4 act inactive, TRPC6 act inactive, TRPC4 potent 17*, TRPC6 inhibitor inactive and TRPC4 inh inactive.
For C/C(N)=C(/C#N)C(=O)COC(=O)CC12CC3CC(CC(C3)C1)C2 the results were TRPC4 act inactive, TRPC6 act inactive, TRPC4 potent inactive, TRPC6 inhibitor inactive and TRPC4 inh -7*.
Screening COc1cc(/C=C2\SC(=S)N(NS(=O)(=O)c3ccc(C)cc3)C2=O)cc(OC)c1OC returned TRPC4 act inactive, TRPC6 act inactive, TRPC4 potent inactive, TRPC6 inhibitor inactive and TRPC4 inh -6*.
CCOC(=O)C1(CCOc2ccccc2)CCN(Cc2ccc(COC)o2)CC1 was read as TRPC4 act inactive, TRPC6 act inactive, TRPC4 potent inactive, TRPC6 inhibitor inactive and TRPC4 inh inactive.
`OCCN1CCN(Cc2cc(Br)cc(Br)c2O)CC1` gave TRPC4 act 176*, TRPC6 act inactive, TRPC4 potent inactive, TRPC6 inhibitor inactive and TRPC4 inh inactive.
O=C(Cc1ccc(F)cc1)NCc1cccnc1 was read as TRPC4 act inactive, TRPC6 act inactive, TRPC4 potent inactive, TRPC6 inhibitor inactive and TRPC4 inh inactive.
For CCn1nc(C)c(CN2CCCC(CO)(Cc3cccc(Cl)c3)C2)c1C (centres undefined) the results were TRPC4 act inactive, TRPC6 act inactive, TRPC4 potent inactive, TRPC6 inhibitor inactive and TRPC4 inh -6*.
`COc1ccccc1OCC(=O)Nc1ccc(Cl)cc1` gave TRPC4 act inactive, TRPC6 act inactive, TRPC4 potent inactive, TRPC6 inhibitor inactive and TRPC4 inh -7*.
`Cc1ccc(CNC(=O)c2cc3cc(Br)ccc3oc2=N)cc1` gave TRPC4 act inactive, TRPC6 act inactive, TRPC4 potent inactive, TRPC6 inhibitor inactive and TRPC4 inh inactive.
CCn1c(N2CCN(C(=O)/C=C/c3ccccc3)CC2)nc2ccccc21 was read as TRPC4 act 94*, TRPC6 act inactive, TRPC4 potent inactive, TRPC6 inhibitor inactive and TRPC4 inh inactive.
CC(OC(=O)c1cccc(-n2cnnn2)c1)C(=O)c1ccccc1 (centres undefined) was read as TRPC4 act inactive, TRPC6 act inactive, TRPC4 potent inactive, TRPC6 inhibitor inactive and TRPC4 inh inactive.
For CN(C)C(CNc1ncnc2sccc12)c1cccs1 (centres undefined) the results were TRPC4 act 70*, TRPC6 act inactive, TRPC4 potent inactive, TRPC6 inhibitor inactive and TRPC4 inh inactive.
`Cc1c(OCC(=O)N[C@H](C(=O)O)c2ccccc2)ccc2c3c(c(=O)oc12)CCCC3` gave TRPC4 act inactive, TRPC6 act inactive, TRPC4 potent inactive, TRPC6 inhibitor inactive and TRPC4 inh inactive.
Screening O=c1ccc(OCCOc2ccccc2)nn1-c1ccccc1 returned TRPC4 act inactive, TRPC6 act inactive, TRPC4 potent 17*, TRPC6 inhibitor inactive and TRPC4 inh inactive.
For Cc1ccc(C)c(N2CC(O)(c3cccs3)[N+]3=C2CCCC3)c1 (centres undefined) the results were TRPC4 act inactive, TRPC6 act inactive, TRPC4 potent inactive, TRPC6 inhibitor inactive and TRPC4 inh inactive.
`O=C(Nc1ccccc1)Nc1ccc(O)c2ccccc12` gave TRPC4 act inactive, TRPC6 act inactive, TRPC4 potent inactive, TRPC6 inhibitor inactive and TRPC4 inh inactive.
O=C(COc1ccc2ccc(=O)oc2c1)NCCCn1ccnc1 was read as TRPC4 act inactive, TRPC6 act inactive, TRPC4 potent inactive, TRPC6 inhibitor inactive and TRPC4 inh inactive.
For CC(C)Cc1ccc(CN2CCCC(NC(=O)CCn3cnnn3)C2)cc1 (centres undefined) the results were TRPC4 act 104*, TRPC6 act inactive, TRPC4 potent inactive, TRPC6 inhibitor inactive and TRPC4 inh inactive.
COc1cccc(-c2nn(-c3ccccc3)cc2CO)c1 was read as TRPC4 act inactive, TRPC6 act inactive, TRPC4 potent inactive, TRPC6 inhibitor inactive and TRPC4 inh inactive.
COc1cc(C(=O)NNC(=S)NC(=O)c2ccccc2C)cc(OC)c1OC was read as TRPC4 act inactive, TRPC6 act inactive, TRPC4 potent inactive, TRPC6 inhibitor inactive and TRPC4 inh inactive.
For NC(=O)c1ccc(NC(=O)CCN=C2NS(=O)(=O)c3ccccc32)cc1 the results were TRPC4 act inactive, TRPC6 act inactive, TRPC4 potent inactive, TRPC6 inhibitor inactive and TRPC4 inh inactive.
Screening O=C(CCn1nnc2ccccc21)N/N=C\Cc1ccccc1 returned TRPC4 act inactive, TRPC6 act inactive, TRPC4 potent inactive, TRPC6 inhibitor inactive and TRPC4 inh inactive.
Screening Cn1nc([N+](=O)[O-])nc1N1CCOCC1 returned TRPC4 act inactive, TRPC6 act inactive, TRPC4 potent inactive, TRPC6 inhibitor inactive and TRPC4 inh inactive.
CC(C)(CO)NCc1ccccc1OCC(=O)Nc1ccccc1 was read as TRPC4 act inactive, TRPC6 act inactive, TRPC4 potent inactive, TRPC6 inhibitor inactive and TRPC4 inh inactive.
`COc1cc2c(cc1OC)C(c1ccc(Br)cc1)NCC2` (centres undefined) gave TRPC4 act inactive, TRPC6 act inactive, TRPC4 potent inactive, TRPC6 inhibitor inactive and TRPC4 inh inactive.
Cc1cc(=O)n2nc(N3CCCC(C(=O)NCCCN4CC(C)CC(C)C4)C3)sc2n1 (centres undefined) was read as TRPC4 act 47*, TRPC6 act inactive, TRPC4 potent inactive, TRPC6 inhibitor inactive and TRPC4 inh inactive.
Screening CCOC(=O)C1(CC2CCCCO2)CCN(Cc2cc(F)ccc2-n2cccn2)CC1 (centres undefined) returned TRPC4 act 91*, TRPC6 act inactive, TRPC4 potent inactive, TRPC6 inhibitor inactive and TRPC4 inh inactive.
Cc1ccsc1/C=N/NC(=O)C1CC(=O)N(c2ccccc2)C1 (centres undefined) was read as TRPC4 act inactive, TRPC6 act inactive, TRPC4 potent inactive, TRPC6 inhibitor inactive and TRPC4 inh inactive.
Screening CCOC(=O)c1cn(Cc2ccccc2)c(C(=O)OC(C)(C)C)c1O returned TRPC4 act 107*, TRPC6 act inactive, TRPC4 potent inactive, TRPC6 inhibitor inactive and TRPC4 inh inactive.
For CN1CCN(c2nc(-c3ccccc3)ncc2S(=O)(=O)c2ccccc2)CC1 the results were TRPC4 act inactive, TRPC6 act inactive, TRPC4 potent inactive, TRPC6 inhibitor inactive and TRPC4 inh inactive.
Screening CCOc1cc(/C=C2/C(=O)ON=C2C)cc(Br)c1O returned TRPC4 act inactive, TRPC6 act inactive, TRPC4 potent inactive, TRPC6 inhibitor inactive and TRPC4 inh inactive.
